Measured values from ChEMBL document CHEMBL1157752, “Lessons learned from herbal medicinal products: the example of St. John's Wort (perpendicular)” (J Nat Prod, 2010).

Assays:
Cytochrome P450 3A4 = Cytochrome P450 3A4 (Homo sapiens, UniProt P08684)
Rattus norvegicus [1] = assay: Antidepressant activity in rat assessed as immobility time at 20 mg/kg, po by forced swimming test (reference value: 158.7 +/- 8.9 sec); type: functional
In short: (§1)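 Rat forced swimming test (Porsolt): test substances given orally, and immobility time in seconds is recorded as mean ± SEM. Imipramine serves as the reference antidepressant.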

Rattus norvegicus [2] = assay: Antidepressant activity in rat assessed as immobility time at 20 mg/kg, po by forced swimming test (reference value: 169.6 +/- 19 sec); type: functional
In short: as §1

Rattus norvegicus [3] = assay: Antidepressant activity in rat assessed as immobility time at 20 mg/kg, po by forced swimming test (reference value: 150.3 +/- 11.1 sec); type: functional
In short: as §1

Rattus norvegicus [4] = assay: Antidepressant activity in rat assessed as immobility time at 20 mg/kg, po by forced swimming test (reference value: 138.6 +/- 12 sec); type: functional
D(4) dopamine receptor = molecular target: T1, D(4) dopamine receptor (Homo sapiens, UniProt P21917); assay: Binding affinity to dopamine D4 receptor
T1 sequence (P21917 whole entry): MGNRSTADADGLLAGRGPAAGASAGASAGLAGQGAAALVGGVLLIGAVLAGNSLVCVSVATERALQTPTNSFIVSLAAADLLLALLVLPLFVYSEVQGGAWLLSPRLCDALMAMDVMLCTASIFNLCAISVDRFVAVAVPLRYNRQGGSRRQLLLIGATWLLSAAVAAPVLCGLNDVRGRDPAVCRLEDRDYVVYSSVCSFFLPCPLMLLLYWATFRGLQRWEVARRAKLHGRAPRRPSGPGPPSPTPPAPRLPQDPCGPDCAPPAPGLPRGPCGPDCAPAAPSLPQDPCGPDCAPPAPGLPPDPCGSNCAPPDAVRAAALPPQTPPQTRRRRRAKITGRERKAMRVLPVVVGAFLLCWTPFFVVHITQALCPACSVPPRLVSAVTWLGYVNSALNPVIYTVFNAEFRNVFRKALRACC

Rattus norvegicus [5] = assay: Antidepressant activity in rat assessed as immobility time at 0.6 mg/kg, po by forced swimming test (reference value: 169.6 +/- 19 sec); type: functional
In short: as §1

Rattus norvegicus [6] = assay: Antidepressant activity in rat assessed as immobility time at 1.3 mg/kg, po by forced swimming test (reference value: 169.6 +/- 19 sec); type: functional
In short: as §1

Rattus norvegicus [7] = assay: Antidepressant activity in rat assessed as immobility time at 2.6 mg/kg, po by forced swimming test (reference value: 169.6 +/- 19 sec); type: functional
In short: as §1

Rattus norvegicus [8] = assay: Antidepressant activity in rat assessed as immobility time at 5.2 mg/kg, po by forced swimming test (reference value: 169.6 +/- 19 sec); type: functional
In short: as §1

Rattus norvegicus [9] = assay: Antidepressant activity in rat assessed as immobility time at 7.6 mg/kg, po by forced swimming test (reference value: 169.6 +/- 19 sec); type: functional
In short: as §1

Rattus norvegicus [10] = assay: Antidepressant activity in rat assessed as immobility time at 0.6 mg/kg, po by forced swimming test (reference value: 150.3 +/- 11.1 sec); type: functional
Rattus norvegicus [11] = assay: Antidepressant activity in rat assessed as immobility time at 1.3 mg/kg, po by forced swimming test (reference value: 150.3 +/- 11.1 sec); type: functional
In short: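 Rats received single compounds by mouth in a Porsolt forced swimming test. The read-out was immobility time in seconds, compared with a saline control, with imipramine 20 mg/kg po as the reference antidepressant. Values are mean ± SEM, n = 10 per group.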

[12] = molecular target: Delta-type opioid receptor (Homo sapiens, UniProt P41143); assay: Binding affinity to delta opioid receptor
Rattus norvegicus [13] = assay: Antidepressant activity in rat assessed as immobility time at 0.08 mg/kg, po by forced swimming test (reference value: 158.7 +/- 8.9 sec); type: functional
In short: as §1

Rattus norvegicus [14] = assay: Antidepressant activity in rat assessed as immobility time at […], po by forced swimming test (reference value: 158.7 +/- 8.9 sec); type: functional
Rattus norvegicus [15] = assay: Antidepressant activity in rat assessed as immobility time at 0.5 mg/kg, po by forced swimming test (reference value: 158.7 +/- 8.9 sec); type: functional
In short: as §1

D(3) dopamine receptor = D(3) dopamine receptor (Homo sapiens, UniProt P35462); assay: Binding affinity to dopamine D3 receptor
[16] = molecular target: T2, Corticotropin-releasing factor receptor 1 (Homo sapiens, UniProt P34998); assay: Inhibition of CRF1 receptor
T2 sequence (P34998 whole entry): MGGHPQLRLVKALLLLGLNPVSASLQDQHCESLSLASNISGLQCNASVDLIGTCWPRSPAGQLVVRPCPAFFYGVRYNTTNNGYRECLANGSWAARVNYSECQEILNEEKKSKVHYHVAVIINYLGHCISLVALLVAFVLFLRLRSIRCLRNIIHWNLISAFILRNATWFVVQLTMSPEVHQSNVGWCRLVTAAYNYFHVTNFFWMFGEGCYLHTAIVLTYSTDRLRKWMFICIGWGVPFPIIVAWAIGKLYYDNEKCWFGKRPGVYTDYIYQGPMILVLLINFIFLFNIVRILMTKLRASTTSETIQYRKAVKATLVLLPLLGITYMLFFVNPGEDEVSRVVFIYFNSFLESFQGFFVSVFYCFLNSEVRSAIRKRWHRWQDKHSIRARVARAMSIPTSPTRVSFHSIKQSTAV

[17] = molecular target: T2, Corticotropin-releasing factor receptor 1; assay: Inhibition of recombinant CRF1 receptor expressed in CHO cells assessed as inhibition of CRF-induced cAMP formation; type: functional, cell-based
Rattus norvegicus [18] = assay: Reduction in corticotropin-releasing hormone mRNA expression in rat hyphalamic paraventricular nucleus at 0.2 mg/kg, po, qd for 8 weeks; type: functional; set-up: scale not given: the % may be the effect or the level left
Rattus norvegicus [19] = assay: Reduction in %5HT1A receptor mRNA expression in rat hippocampus at 0.2 mg/kg, po, qd for 8 weeks; type: functional; set-up: scale not given: the % may be the effect or the level left
[20] = Plasma concentration in po dosed rat after 270 mins; type: ADME, organism-based
In short: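 Rats were fed the pure compound orally, and plasma concentration was followed over time, including the 270 min point. AUC was expressed relative to the compound given alone, set at 100%.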

[21] = Permeability across apical to basolateral side in human Caco-2 cells; type: ADME, cell-based; settings: read-out: permeability
In short: (§2)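 Caco-2 colon adenocarcinoma cells were grown as monolayers in Transwell chambers, and compound was dosed to the apical or the basolateral side. Transport was measured apical to basolateral (absorption) and basolateral to apical (efflux). The result is given as apparent permeability in cm/s.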

[22] = Permeability across basolateral to apical side in human Caco-2 cells; type: ADME, cell-based; settings: read-out: permeability
In short: as §2

[23] = molecular target: T3, Alpha-2C adrenergic receptor (Homo sapiens, UniProt P18825); assay: Binding affinity to adrenergic alpha2c receptor
T3 sequence (P18825 whole entry): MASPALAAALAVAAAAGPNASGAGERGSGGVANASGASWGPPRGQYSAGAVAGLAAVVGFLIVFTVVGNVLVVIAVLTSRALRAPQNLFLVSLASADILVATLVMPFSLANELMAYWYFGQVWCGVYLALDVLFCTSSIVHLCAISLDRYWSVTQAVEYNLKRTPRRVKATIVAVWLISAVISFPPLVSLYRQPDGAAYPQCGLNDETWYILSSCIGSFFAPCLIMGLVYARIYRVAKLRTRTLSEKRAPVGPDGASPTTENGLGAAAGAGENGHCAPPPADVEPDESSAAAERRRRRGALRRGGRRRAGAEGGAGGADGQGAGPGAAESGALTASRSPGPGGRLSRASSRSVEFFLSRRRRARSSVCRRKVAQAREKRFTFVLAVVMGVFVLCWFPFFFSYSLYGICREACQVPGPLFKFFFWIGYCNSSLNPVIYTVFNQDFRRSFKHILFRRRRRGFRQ

Sequence of Cytochrome P450 3A4 (P08684 whole entry): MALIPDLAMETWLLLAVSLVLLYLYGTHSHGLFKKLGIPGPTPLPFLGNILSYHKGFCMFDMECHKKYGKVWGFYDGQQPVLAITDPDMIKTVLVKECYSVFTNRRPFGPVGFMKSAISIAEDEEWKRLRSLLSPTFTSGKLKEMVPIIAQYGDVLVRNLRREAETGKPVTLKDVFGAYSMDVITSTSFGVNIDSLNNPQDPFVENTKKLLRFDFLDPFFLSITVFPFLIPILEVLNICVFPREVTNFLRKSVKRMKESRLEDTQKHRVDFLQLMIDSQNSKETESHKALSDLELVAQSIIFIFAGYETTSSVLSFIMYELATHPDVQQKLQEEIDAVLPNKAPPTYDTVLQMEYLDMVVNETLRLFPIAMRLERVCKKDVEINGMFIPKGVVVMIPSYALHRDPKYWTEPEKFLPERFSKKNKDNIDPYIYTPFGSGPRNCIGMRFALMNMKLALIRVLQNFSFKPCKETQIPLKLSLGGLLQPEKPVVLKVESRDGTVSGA
Sequence of D(3) dopamine receptor (P35462 whole entry): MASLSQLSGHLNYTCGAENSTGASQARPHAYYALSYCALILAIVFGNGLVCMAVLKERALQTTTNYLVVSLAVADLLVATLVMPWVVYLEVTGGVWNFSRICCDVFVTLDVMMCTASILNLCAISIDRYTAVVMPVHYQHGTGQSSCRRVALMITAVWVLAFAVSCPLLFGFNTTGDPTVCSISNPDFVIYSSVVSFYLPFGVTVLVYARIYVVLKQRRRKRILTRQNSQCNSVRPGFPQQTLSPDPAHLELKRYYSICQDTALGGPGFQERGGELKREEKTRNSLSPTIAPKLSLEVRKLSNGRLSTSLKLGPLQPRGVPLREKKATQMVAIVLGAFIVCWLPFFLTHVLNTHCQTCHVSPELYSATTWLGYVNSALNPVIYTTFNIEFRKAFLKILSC
Sequence of Delta-type opioid receptor (P41143 whole entry): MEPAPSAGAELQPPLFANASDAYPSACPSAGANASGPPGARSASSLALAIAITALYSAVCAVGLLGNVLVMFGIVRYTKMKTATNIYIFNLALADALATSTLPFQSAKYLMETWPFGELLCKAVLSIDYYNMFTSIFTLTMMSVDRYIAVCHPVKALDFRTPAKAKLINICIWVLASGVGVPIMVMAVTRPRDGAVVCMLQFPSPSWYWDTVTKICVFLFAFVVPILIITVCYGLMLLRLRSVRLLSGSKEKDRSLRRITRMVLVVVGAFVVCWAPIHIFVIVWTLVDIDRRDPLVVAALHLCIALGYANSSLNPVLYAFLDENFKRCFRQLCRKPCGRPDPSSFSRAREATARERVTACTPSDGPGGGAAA

Question: With O=c1c(-c2c(O)cc(O)c3c(=O)cc(-c4ccc(O)cc4)oc23)c(-c2ccc(O)cc2)oc2cc(O)cc(O)c12 as the molecule, how does the IC50 (Cytochrome P450 3A4) read?
Answer: 80 nM

Question: What does the source list for CN(C)CCCN1c2ccccc2CCc2ccccc21 [IMIPRAMINE]?
Answer: Time (Rattus norvegicus [1]): 97.1 s; Time (Rattus norvegicus [2]): 95.4 s; Time (Rattus norvegicus [3]): 86.1 s; Time (Rattus norvegicus [4]): 77.5 s

Question: For O=c1c(O)c(-c2ccc(O)c(O)c2)oc2cc(O)cc(O)c12 [QUERCETIN], which Ki (D(4) dopamine receptor) is on record?
Answer: 7850 nM

Question: Which Time (Rattus norvegicus [5]) does the source give for O=c1c(O[C@@H]2O[C@H](CO)[C@H](O)[C@H](O)[C@H]2O)c(-c2ccc(O)c(O)c2)oc2cc(O)cc(O)c12 [HYPEROSIDE] here?
Answer: 101.2 s

Question: What about the Time (Rattus norvegicus [6]) of the same molecule?
Answer: 109.5 s

Question: And the Time (Rattus norvegicus [7])?
Answer: 133.7 s

Question: And the Time (Rattus norvegicus [8])?
Answer: 149.2 s

Question: What about the Time (Rattus norvegicus [9]) of the same molecule?
Answer: 158.8 s

Question: With C[C@@H]1O[C@@H](O[C@H]2C(=O)c3c(O)cc(O)cc3O[C@@H]2c2ccc(O)c(O)c2)[C@H](O)[C@H](O)[C@H]1O [ASTILBIN] as the molecule, how does the Time (Rattus norvegicus [10]) read?
Answer: 148.6 s

Question: What about the Time (Rattus norvegicus [11]) of the same molecule?
Answer: 163.7 s

Question: Which Ki [12] does the source give for O=c1cc(-c2ccc(O)c(-c3c(O)cc(O)c4c(=O)cc(-c5ccc(O)cc5)oc34)c2)oc2cc(O)cc(O)c12 [AMENTOFLAVONE] here?
Answer: 36.5 nM

Question: Which results are given for Cc1cc(O)c2c(=O)c3c(O)cc(O)c4c5c(O)cc(O)c6c(=O)c7c(O)cc(C)c8c1c2c(c34)c(c78)c65 [HYPERICIN]?
Answer: Time (Rattus norvegicus [13]): 154.7 s; Time (Rattus norvegicus [14]): 110.2 s; Time (Rattus norvegicus [15]): 147.8 s; Ki (D(3) dopamine receptor): 34.5 nM; IC50 [16]: 300 nM; IC50 [17]: 300 nM; Activity (Rattus norvegicus [18]): 16%; Activity (Rattus norvegicus [19]): 11%; concentration at 4.5 h [20]: 6 ng/mL; Papp A→B [21]: 0.25 ×10⁻⁶ cm/s; Papp B→A [22]: 12 ×10⁻⁶ cm/s; IC50 (Cytochrome P450 3A4): 8700 nM

Question: Which Time (Rattus norvegicus [10]) does the source give for O=c1c(O[C@@H]2O[C@H](CO)[C@@H](O)[C@H](O)[C@H]2O)c(-c2ccc(O)c(O)c2)oc2cc(O)cc(O)c12 [ISOQUERCETIN] here?
Answer: 100.4 s

Question: Which Ki [23] does the source give for O=C(O)[C@H]1O[C@@H](Oc2c(-c3ccc(O)c(O)c3)oc3cc(O)cc(O)c3c2=O)[C@H](O)[C@@H](O)[C@@H]1O [MIQUELIANIN] here?
Answer: 4060 nM

Question: Which Time (Rattus norvegicus [10]) does the source give for C[C@@H]1O[C@@H](Oc2c(-c3ccc(O)c(O)c3)oc3cc(O)cc(O)c3c2=O)[C@H](O)[C@H](O)[C@H]1O [QUERCITRIN] here?
Answer: 149.9 s

Question: What about the Time (Rattus norvegicus [11]) of the same molecule?
Answer: 162.3 s
